# Source: PubChem BioAssay
# A selection: hits, their analogues and other compounds. The true share with any hit is near 2.8%.
# MC4R ag barr = human MC4R agonism via beta-arrestin | P32245 | U2OS MC4R beta-arrestin complementation, luminescence; percent of melanotan II response, DMSO zero | activation, % at 8.9 µM | 360,000 compounds, 0.98% hits | AID 540308;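 active means activation above a per-plate cutoff, the mean activation of sample wells on that plate plus 3 SD, cut at about 8% in these data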
# Target sequence (P32245 whole entry, looked up): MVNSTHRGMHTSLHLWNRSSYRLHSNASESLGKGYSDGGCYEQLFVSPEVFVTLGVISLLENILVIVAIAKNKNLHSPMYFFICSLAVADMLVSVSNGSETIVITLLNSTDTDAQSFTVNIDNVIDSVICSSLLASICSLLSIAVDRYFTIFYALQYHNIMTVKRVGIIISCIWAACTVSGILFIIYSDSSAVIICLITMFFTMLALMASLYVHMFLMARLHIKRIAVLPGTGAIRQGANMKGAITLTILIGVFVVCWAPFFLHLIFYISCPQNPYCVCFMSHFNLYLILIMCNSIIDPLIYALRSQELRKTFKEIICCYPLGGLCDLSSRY
# m5-HT2A agonist = agonists of mouse serotonin 5-HT2A receptor (HTR2A); 360,000 compounds, 0.66% hits; CHO-K1 mHTR2A beta-arrestin complementation, luminescence; percent of 30 µM serotonin response; P35363; AID 624169; activation, % at 7.6 µM;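 active means activation above a run cutoff, the mean activation of all tested compounds plus 3 SD, cut at about 14% in these data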;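 further: 0% = plate median of compound wells and 100% = 30 µM serotonin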
# MC4R antag cAMP = antagonists of human melanocortin 4 receptor (MC4R) | P32245 | MC4R-expressing cells, MTII-stimulated cAMP, LANCE TR-FRET | inhibition, % at 6.5 µM | 360,000 compounds, 0.48% hits;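 active means inhibition above its plate's cutoff, the mean of tested wells on that plate plus 3 SD, cut at about 29% in these data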;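 further: 0% = Melanotan II alone and 100% = Melanotan II plus saturating MCL0020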
#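 Assay system: U2OS-MC4R stable cell line; Also added: Melanotan II; Technique: Eu-cAMP/anti-cAMP TR-FRET, emission 671 nm; Times: 30-min compound, 1-h challenge, 1-h detection, room temperature.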
# EBI2 antag = EBI2 (human) antagonism; P32249; EBI2 beta-arrestin recruitment, luminescence, 7a,25-OHC stimulated; inhibition, % at 5 µM; 360,000 compounds, 0.81% hits; in the data active means inhibition above about 38%;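 further: enzyme fragment complementation signal reports receptor beta-arrestin coupling in cells; 0% = agonist plus DMSO wells and 100% = wells without agonist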
# U2OS cAMP counter = U2OS forskolin cAMP inhibition counter-screen. shares compounds with MC4R antag cAMP. parental U2OS, LANCE TR-FRET. inhibition, % at 6.5 µM. 1,600 compounds, 26% hits;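 active means mean inhibition over triplicates above the low-control well mean plus 3 SD, set per campaign, cut at about 13% in these data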;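 further: signal is single emission at 671 nm which falls as cellular cAMP rises; 0% = forskolin-stimulated wells and 100% = buffer without forskolin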
# MC4R cAMP antag = human MC4R cAMP antagonism confirmation; 1,600 compounds, 27% hits; AID 602195; MC4R-expressing cells, MTII-stimulated cAMP, TR-FRET; shares compounds with MC4R antag cAMP; inhibition, % at 6.5 µM; in the data active means inhibition above about 29%;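 further: 0% = agonist stimulated wells alone and 100% = agonist stimulated wells plus saturating reference antagonist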
# * marks the source's active call; other numbers are inactive results; . = no result given; ! = not active in a repeat.
SMILES,MC4R ag barr,m5-HT2A agonist,MC4R antag cAMP,EBI2 antag,U2OS cAMP counter,MC4R cAMP antag
COC(=O)c1cc(S(=O)(=O)n2nc(C)c(Br)c2C)c(Cl)cc1Cl,-2,-3,30*,12,6,20
CCCCNc1c(-c2ccc(OC)c(SC3CCCCC3)c2)nc2cnccn12,7,1,32*,15,8,27
CC(CCc1ccccc1)NC(=O)/C=C/c1ccc(Cl)cc1 (stereo not given),1,-4,4,31,.,.
C/C(=N/NC(=O)CN(c1ccccc1)S(=O)(=O)c1ccccc1)c1ccccc1O,0,-5,30*,16,0,14
COc1ccccc1NCC(O)COc1ccc(C(C)(C)C)cc1 (stereo not given),3,0,15,13,.,.
CSCCC(NC(=O)COc1ccccc1)C(=O)NCC(C)(C)N1CCOCC1 (stereo not given),-3,2,7,-4,.,.
COc1ccc(C)cc1NC(=O)NC1CC(=O)N(c2ccc3c(c2)OCCO3)C1 (stereo not given),-1,5,-2,6,.,.
Cc1ccc(N2CC(C(=O)OCC(=O)Nc3c(C)cccc3C)CC2=O)cc1 (stereo not given),-1,2,9,9,.,.
COc1ccc(-c2nc3ccc(C)cn3c2CC(C)(C)C)cc1OC,.,-2,.,-2,.,.
COc1ccc(OC)c(NC(=O)C2CC(=O)N(c3ccccc3)C2)c1 (stereo not given),1,5,5,-8,.,.
CCOc1ccc(N2C(=O)CC(NCCc3ccncc3)C2=O)cc1 (stereo not given),1,-2,-1,-3,.,.
O=C(Nc1ccc(Nc2ccccc2)cc1)c1cc([N+](=O)[O-])ccc1Cl,-1,-5,0,22,.,.
CCN(CC)c1c(C)nc2ccc(C(=O)Nc3cc(-c4ccccc4)ccc3OC)cn12,0,-12,9,32,.,.
O=C(NCc1ccccn1)Nc1ccccc1C(F)(F)F,1,-2,-2,1,.,.
COc1cccc(S(=O)(=O)N(C)C[C@H]2Oc3ncc(Br)cc3C(=O)N([C@@H](C)CO)C[C@@H]2C)c1,0,-8,10,-3,.,.
Cn1c(N)c(C(=O)COC(=O)Cc2ccc(Cl)cc2Cl)c(=O)n(C)c1=O,0,-8,5,4,.,.
COc1ccc(NC(=O)c2cc(C3CCCCN3S(=O)(=O)c3cn(C)cn3)on2)c(C)c1 (stereo not given),0,6,10,-10,.,.
COc1ccc(N2CCN(C(=O)Nc3ccccc3Cl)CC2)cc1,2,6,37*,8,-1,4
CC(CCc1ccccc1)NC(=O)COC(=O)c1ccc(S(C)(=O)=O)c([N+](=O)[O-])c1 (stereo not given),-3,-5,70*,10,32*,55*
COC(=O)CNC(c1ccccc1)c1cc(Br)ccc1N (stereo not given),2,6,31*,-11,-1,3
Cc1cc(SCC(=O)N/N=C/c2ccco2)nc2ccccc12,1,-1,29*,-2,-3,-6
Cc1ccc(C)c(OCCC(=O)OCC(=O)NCc2ccccc2)c1,-3,1,0,3,.,.
CC(=O)Nc1cc(-c2cccc(C)c2)cn2c(-c3ccc(S(C)(=O)=O)cc3)cnc12,2,-1,12,41,.,.
C#CC(=O)N(c1ccc(OC)c(OC)c1)C(C(=O)NC1CCCC1)c1cccs1 (stereo not given),10*,1,62*,38,-36,63*
N#Cc1ccccc1S(=O)(=O)NC(=O)[C@H]1O[C@@H](n2cnc3c(N)ncnc32)[C@H](O)[C@@H]1O,.,4,.,-11,.,.
SMILES,MC4R ag barr,m5-HT2A agonist,MC4R antag cAMP,EBI2 antag,U2OS cAMP counter,MC4R cAMP antag
CCn1c(CC(=O)Nc2ccc(F)cc2)nnc1SCC(=O)Nc1nnc(C)s1,3,-5,30*,-1,-1,0
c1ccc2c3c(c(CN4CCCC4)cc2c1)COC3,0,-3,30*,3,1,-18
O=C(Nc1ccccc1Cl)c1cc(C2CCCCN2C(=O)c2ccccc2)on1 (stereo not given),2,-4,35*,2,-14,-33
CCC(C)CN1C(=O)CN(S(C)(=O)=O)CC1(C)C(=O)NCc1ccccc1 (stereo not given),.,2,.,-5,.,.
CCCCC(=O)OCC(=O)c1cc(C)n(-c2c(C)n(C)n(-c3ccccc3)c2=O)c1C,0,3,31*,-3,0,0
CC(=O)N1N=C(c2ccc(C)cc2)CC1c1ccco1 (stereo not given),-1,-2,30*,-6,12,3
Cc1ccc(C(=O)O)cc1NC(=O)Nc1ccc2c(c1)OCO2,2,0,30*,2,2,-1
Nc1ccc(S(=O)(=O)NCC(=O)OCCOc2ccccc2)cc1[N+](=O)[O-],-4,-7,33*,-12,27*,24
Cn1c(=O)c2c(nc(N/N=C/c3ccc(OC(=O)c4ccco4)cc3)n2Cc2ccc(F)cc2)n(C)c1=O,4,-1,4,19,.,.
O=C(CCc1nc2sc3c(c2c(=O)[nH]1)CCCC3)N1CCN(c2ccccc2)CC1,-2,0,5,2,.,.
COc1ccccc1C1=CC(=O)C[C@H](c2ccc(Cl)cc2)C1,-1,1,2,22,.,.
CC1CC(C)CN(C(=O)COC(=O)CNC(=O)C23CC4CC(CC(C4)C2)C3)C1 (stereo not given),1,-1,-2,4,.,.
COc1ccc(NC(=S)N2CCN(C(c3ccccc3)c3ccccc3)CC2)cc1OC,-2,-8,29*,14,3,1
CCSC1OC(C(COC(C)=O)OC(C)=O)C(OC(C)=O)C1NC(C)=S (stereo not given),-1,3,-9,-10,.,.
NC(=NCCCCCCN=C(N)/N=C(\N)Nc1ccc(Cl)cc1)/N=C(\N)Nc1ccc(Cl)cc1,2,-8,80*!,11,-11,71*
CC(C)C[C@@H](CN1CCC[C@@H]1CN1C(=S)NC[C@@H]1Cc1ccccc1)N1C[C@H](Cc2ccc(O)cc2)N(CC2CCCCC2)C1=S,.,4,.,11,.,.
CC(=O)Oc1ccc(CN2C(=O)C(CCc3ccccc3)ON=C2c2cnccn2)cc1 (stereo not given),0,-2,29*,5,6,13
Cc1ccc(-n2nc(-c3ccc(OC(F)(F)F)cc3)cc2N)cc1C,4,-5,29*,-2,4,8
CC(C)C(=O)N1CCN(c2ccccc2NC(=S)NC(=O)Cc2ccccc2)CC1,-3,0,10,12,.,.
CCCCNC(=O)C1c2ccccc2OCC(=O)N1CCc1ccccc1 (stereo not given),.,4,.,-4,.,.
O=S(=O)(O)c1nc2ccccc2[nH]1,0,-2,35*,7,-1,-8
